Test system: MS2 coat protein
Test: apparent Kd, MS2 coat protein; higher = weaker binding; RNA-MaP array; FMN 200 µM where present
Method in brief: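 The apparent Kd is the median of filtered binding-curve fits, one per cluster, to green signal normalised to red-channel RNA signal and control-cluster median Fmax. The clusters were on Illumina sequencing chips, and stalled E. coli RNA polymerase had transcribed the designs on them. Titration used SNAP-549-labelled MS2 coat protein from 0.7 or 1.5 nM, doubling to 3 µM, without and then with constant ligand, in 100 mM Tris-HCl pH 7.5, 80 mM KCl, 4 mM MgCl2, BSA, DTT, yeast tRNA and Tween-20.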

[1] = designed as: OFF switch for flavin mononucleotide, no ligand
[2] = ligand present: flavin mononucleotide, designed as: OFF switch for flavin mononucleotide
[3] = designed as: ON switch for flavin mononucleotide, no ligand
[4] = ligand present: flavin mononucleotide, designed as: ON switch for flavin mononucleotide

| Sequence | apparent Kd [1] [nM] | apparent Kd [2] [nM] | apparent Kd [3] [nM] | apparent Kd [4] [nM] |
| --- | --- | --- | --- | --- |
| CUGCCGUAGGAGAAGGACGGCGGGUUAUUUUUGUACAUGAGGAUCACCCAUGUAGGAUAUCCUACGUCAGGCGACCUACUACAG | 33 | 34.5 | – | – |
| CUGCUCCGUGUAGGAUAUGCAUACUCCCACUAUGCAGAAGGACAUGAGGAUCACCCAUGUAUGUUAUUAUCACGUGUAGCGUAC | 28.7 | 72.9 | – | – |
| CUGGACGUCGUAGGAUAUGUAGGAUAUUCCUACAUGAGGAUCACCCAUGUUGACAUGGAAGAAGGACAGAAGGACGAUGUCCAU | – | – | 229 | 4.55 |
| CUGGGCCAGGAGAAGGGCUAGAGUGUGAUAUAUUUGCCCGCGAGCACAUGAGGAUCACCCAUGUAGCAGGAUAUCCAAGCCGGU | 8.38 | 15.8 | – | – |
| CUGGUUGUCGUAGGAUAUGUAGGAUAUUCCUACAUGAGGAUCACCCAUGUUCGCAUGGAAGAAGGACAGAAGGACGAUGACCAG | – | – | 621 | 24.9 |
| CUGUACAUAUCAGGAUAUCUAUUUCCUACAUGAGGAUCACCCAUGUAGGUGAUCACCCAAGUAAAGGAGAAGGGAUAUGUAUAG | – | – | 66.4 | 23.7 |
| CUGUCCCAAGGAUAUACAUCAGUCCCAGGGUGCCGCAUAAGACAUGAGGAUCACCCAUGUAGAAGGUGGAGACC | 96.7 | 92.6 | – | – |
| CUGUGACGGUGCGCAAGUGGACGGAGAAGGCAGACAUGAGGAUCACCCAUGUGAGCCUGCUAUUCUGAGGAUAUCCGUUCGUAC | 27 | 132 | – | – |
| CUGUUCAGUGUAGGAUAUGCAUAUUCCCAUUAUGCAGAAGGACAUGAGGAUCACCCAUGUAUGUUAUUAUCAUGUGUUACAUGC | 33.6 | 124 | – | – |
| CUUAAGGCAGGAUAUGCUUUUUGUGACAUGAGGAUCACCCAUGUGAUGCAGUUUGGGUUUGCAGAAGGGCCUGAGU | 111 | 61.1 | – | – |
| CUUCAGUGAGGAUAUGGCAUGCGCUGAUAAGCGCUCUCACGCCAGAAGGCACAUGAGGAUCACCCAUGUAAAAC | 39.1 | 152 | – | – |
| CUUCUGUCAGGAUAUGCGAAUCACCACUAGGUCAGUGGUGAGCAGAAGGGACAUGAGGAUCACCCAUGUAAAGU | 37 | 166 | – | – |
| CUUGUGUGAGGAUAUGACAAUGGUAUCUUCGGAUACCAUUGUCAGAAGGUACAUGAGGAUCACCCAUGUAGAUC | 91 | 140 | – | – |
| CUUGUUGUCGAGGAUAUGCACCAGCUCACUGACGCAGAAGGCGACACAUGAGGAUCACCCAUGUCAGUUCGCGU | 37.4 | 225 | – | – |
| CUUGUUUAUGUGAGGAUAUACUGUUAGUAUAGUUUGUAGAAGGUACAUGAGGAUCACCCAUGUUUAUUACUCUU | 13.7 | 13.8 | – | – |
| CUUUAGCUAGGAUAUACAUGAGGAUCACCCAUGUUAGCGGCCAAUUGGACCGCGGGUUGUAGAAGGAGCAUUAA | 37.5 | 50.3 | – | – |
| CUUUCCAGGUAGAAGGGAUUACUACAUGAGGAUCACCCAUGUCGAUUGAUCAGGAUAUGCCUGUCACGACGCGUGAUGCUAGAG | – | – | 322 | 66.3 |
| CUUUCGUGAGGAUAUGUGGCUUCGAUCGUGAAAUCGAGGCUACAGAAGGCACAUGAGGAUCACCCAUGUUCCUC | 34.3 | 410 | – | – |
| CUUUCGUUAGCAGGAUAUGGACAGGCCUGUCCGUCUUGAGUCUGUAACAUGAGGAUCACCCAUGUCCAGAAGGGCUCGAAGGGA | 8.04 | 15 | – | – |

| Sequence | apparent Kd [1] [nM] | apparent Kd [2] [nM] | apparent Kd [3] [nM] | apparent Kd [4] [nM] |
| --- | --- | --- | --- | --- |
| CUUUUGUGAGGAUAUCAGUAGUAAAAAAAUAAAUUUACUACUGAGAAGGCACAUGAGGAUCACCCAUGUUCCUC | 42.2 | 296 | – | – |
| CUUUUGUGAGGAUAUCAGUAGUAAUAAAAUAAAAUUACUACUGAGAAGGCACAUGAGGAUCACCCAUGUUCCUC | 40 | 182 | – | – |
| CUUUUGUGAGGAUAUCAGUAGUAAUACAAUAGUAUUACUAUUGAGAAGGCACAUGAGGAUCACCCAUGUUCCUC | 39.4 | 156 | – | – |
| CUUUUGUGAGGAUAUCAGUUGUAAAAAAAUAAAAUUACUACUGAGAAGGCACAUGAGGAUCACCCAUGUUCCUC | 35 | 140 | – | – |
| CUUUUGUGAGGAUAUCGGUAGUAAUACAAUAGUAUUACUACUGAGAAGGCACAUGAGGAUCACCCAUGUUCCUC | 49.2 | 305 | – | – |
| CUUUUGUGAGGAUAUUAGUAGUAAAUAAAUAAAAUUACUACUGAGAAGGCACAUGAGGAUCACCCAUGUUUCUC | 32.4 | 284 | – | – |
| CUUUUGUGAGGAUAUUAGUAGUAAAUAAAUUAAAUUACUACUGAGAAGGCACAUGAGGAUCACCCAUGUUCCUC | 31.3 | 243 | – | – |
| GAAAACAGAGGAUAUACAAAAUUGACACGAAAGGUGCAAAAACAUGAGGAUCACCCAUGUAGAAGGCUGAAGAA | 24.8 | 22 | – | – |
| GAAAAGCGAGGAUAUACAUGAGGAUCACCCAUGUGUUGGGUGCGUUGGCUAGUCGUCUGUAGAAGGCGCACAAA | 904 | 466 | – | – |
| GAAAAGGUAGGAUAUACGAAAAAAAAGGGUAGAAAAAAAACACAUGAGGAUCACCCAUGUAGAAGGACCAAAAG | 31.9 | 94.1 | – | – |
| GAAACGCUUGACAUGAGGAUCACCCAUGUUAGAUUGUUAUGUCAGGAUAUAGUCUAGAAACUAGACUAGAAGGGAUAUGUUUCU | – | – | 438 | 107 |
| GAAAGGUCAGGAUAUACGUUAUGCUAGUGCUCGUACUAUAAGUAGAAGGGACAUGAGGAUCACCCAUGUGAUAA | 54.8 | 79.4 | – | – |
| GAACGUGACAUGAGGAUCACCCAUGUUGCCUGAGCCAGGUCGUAGGAUAUCCUGAUGAUUAAUUUGGAGAAGGGCGACUGGGAA | – | – | 34.4 | 14.3 |
| GAACGUGACAUGAGGAUCACCCAUGUUGCCUUGGCCAGGUCGUAGGAUAUCCUGUUGAUUAAUUUGGAGAAGGGCGACUGGGAG | – | – | 33.5 | 12.9 |
| GAAGCACAUGAGGAUCACCCAUGUGAGGAUAUCCGUCUGGUCCGGCCGGGCCAGUACCGGAGAAGGCGCGUCGA | 34.7 | 29.7 | – | – |
| GAAGCACGCAUUAACAUGAGGAUCACCCAUGUCAAAAGACGUGAGGAUAUGGAUCUGAAGAAGAUCCAGAAGGCACCGUGCUAA | – | – | 8.41 | 5.3 |
| GAAGCAGAUCAGAAGGACAACGUAGUUUCUGGCUUGGUGGCCCUCGUUUGUAGGAUAUGAUCUAACAUGAGGAUCACCCAUGUG | – | – | 53.2 | 11.7 |
| GAAUAAUUGAUCCAAUUUUACAACAUGAGGAUCACCCAUGUGCAGGAUAUCGUGAAAGUUAAAUACGAGAAGGGCAAGAACUGU | 220 | 344 | – | – |
| GAAUUAAUGAUCCAAUUUUACAACAUGAGGAUCACCCAUGUGCAGGAUAUCGUGUGUUUUAUAUUCGAGAAGGGCAAAUACAUU | 161 | 287 | – | – |

| Sequence | apparent Kd [1] [nM] | apparent Kd [2] [nM] | apparent Kd [3] [nM] | apparent Kd [4] [nM] |
| --- | --- | --- | --- | --- |
| GAAUUACAUGAGGAUCACCCAUGUGAGGAUAUCGAUGUAACUAGCAGCGUGCGGGACUCGAGAAGGCACUUGGA | 39.1 | 67.5 | – | – |
| GAAUUCGCAUGAGGAUAUGCACUCAUUUCAUGUGCAGAAGGUAUAACAUUAGACAUGAGGAUCACCCAUGUAUUGGUCAUUAAC | – | – | 13.7 | 12.1 |
| GACAAUCUAUCUGAGGAUAUCAUGAAAAAAACAUGAGGAUCACCCAUGUGCAGGAAAACUGCAUAUGAGAAGGCAGAUAGAUUGC | – | – | 678 | 27.4 |
| GACAUACAUGAGGAUCACCCAUGUUCAGGCGGACAAGGAUAUGUGUGGAAACCAUACUAUACAGAAGGUGUCUGUC | – | – | 24.8 | 17.3 |
| GACAUGAGGAUCACCCAUGUCCCUCCAGAAGGCUGGCGCGCGAAACCUAAAUCAGUUCCGGGCACAGAGGAUAUGGGCGGUUGG | – | – | 164 | 34.3 |
| GACAUGAGGAUCACCCAUGUCCGGGCCAAGAGAAGAAAUACCAGAAGGACCGGCAGAAAUGUGCGGUAGGAUAUGGGAUUCGUG | – | – | 36.4 | 9.15 |
| GACAUGGUCUAGAAGGCCUAUCUAUUUAAGUACGAUUUAGAACAGCAUAGGAGGAUAUGGCUAACAUGAGGAUCACCCAUGUUC | – | – | 49 | 23.3 |
| GACCAGGCAGGAUAUACAUGAGGAUCACCCAUGUGUCUGCGUUGGGCACGUGAACACGGUAGAAGGGCCUUGAC | 12.2 | 22.9 | – | – |
| GACCGUCACAGUUACCGGUUGAACGAGGAUAUGAUUACUGGGCCUGCACAUGAGGAUCACCCAUGUCAGAAGGCGUUCAGUCCC | 5.86 | 18.9 | – | – |
| GACCUCCCUGUAAGGAUAUCCGUGCAUCAAAGCAAGGAGAAGGUACAUGAGGAUCACCCAUGUCACCCGCGUUA | 14.7 | 21 | – | – |
| GACGAGGGAGGAUAUGCACGAGGGAUAUCUGACAUGCCUAUACAUGAGGAUCACCCAUGUAGAAGGCCCAGAUA | 10.6 | 13.1 | – | – |
| GACUGAUUGUAGAAGGUACUUAAUACUCAUGUAACAUGAGGAUCACCCAUGUAUCACCCAUAUUGUAAGGAUAUACAUAUCUCA | – | – | 337 | 167 |
| GACUUGCGCACAGGAUAUCCACGUAGCGGACGUGGAGAAGGGUGACAUGAGGAUCACCCAUGUACGUAAGUCUGGAUCACUUCC | – | – | 48.3 | 21.8 |
| GACUUGUCAGGAUAUCUUACAUAAACAUCGUAGUUACAAUUGGAGAAGGGACAUGAGGAUCACCCAUGUUUGGC | 28 | 25.4 | – | – |
| GACUUGUUAGGAUAUCUUACAUUUGCAUCAUAGCAACCAUUGGAGAAGGGACAUGAGGAUCACCCAUGUUUGGA | 31.6 | 31 | – | – |
| GAGACUACCGAGAAGGGCAUAUUAAGACUCUUCGUACUACGCCUAGACAUGAGGAUCACCCAUGUGCAGGAUAUCGAGCGGCUC | 6.38 | 6.05 | – | – |
| GAGAGAGGGUGAGGAUAUUUAGUGAUAAUGAUAAAAGAAGGCACAGACAUGAGGAUCACCCAUGUGGGAAUAAUCCAGAGAGAG | – | – | 305 | 288 |
| GAGCGAAAGCUCAAUGUCGAUAGCAGAAGGACAUGAAAAUACAUGAAAACAUGAGGAUCACCCAUGUAGGAUAUGCUAUCGACU | 8.75 | 89.4 | – | – |
